{"source": "the RNAGym collection of RNA variant scans (doi:10.1101/gad.245936.114)", "parents": {"B1": {"name": "tRNA (parent)", "chain": "CUCUCGGUAGCCAAGUUGGUUUAAGGCGCAAGACUUUAAUUUAUCACUACGAAAUCUUGAGAUCGGGCGUUCGACUCGCCCCCGGGAGAUUUUUUCCUCGAGCAA"}}, "note": "Variants at the floor of the assay were thinned out."}
{"variants_of": "B1", "test": "nonsense suppression (GFP-seq) (ratio to wild type); higher = more function; SUP4oc tRNA, yeast GFP reporter sort-seq", "procedure,_shortened": "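Raffinose/galactose medium with 80 mg/L adenine was used to grow yeast carrying genome-integrated tRNA variants (~3% random-mutation library), RFP, and a galactose-driven GFP ochre reporter. Cells went into GFP/RFP bins, which were Illumina-sequenced, and variants with ≥100 reads and ≥30 cells were scored. Nonsense suppression (GFPSEQ) is the per-bin median GFP/RFP weighted by estimated cell share and expressed relative to the unmutated parent tRNA.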"}
{"variant": "G66A C75U", "nonsense suppression": 0.368}
{"variant": "A9C U22G", "nonsense suppression": 0.878}
{"variant": "C3U U20A G26A", "nonsense suppression": "≤ 0.026"}
{"variant": "G6U G7C A33U", "nonsense suppression": "≤ 0.026"}
{"variant": "A9G C68U", "nonsense suppression": 0.153}
{"variant": "A24C C72G", "nonsense suppression": 0.0618}
{"variant": "A54U U63C", "nonsense suppression": 0.798}
{"variant": "U55C G86A", "nonsense suppression": 0.0315}
{"variant": "U21A G85A", "nonsense suppression": 1.06}
{"variant": "U2C U21C U57G", "nonsense suppression": "≤ 0.026"}
{"variant": "A14U A24U G26U C29G", "nonsense suppression": "≤ 0.026"}
{"variant": "A24U C29U", "nonsense suppression": 0.233}
{"variant": "G18A G73A", "nonsense suppression": "≤ 0.026"}
{"variant": "G28U C79U", "nonsense suppression": "≤ 0.026"}
{"variant": "U2G C12A", "nonsense suppression": "≤ 0.026"}
{"variant": "U4A G67C C68U", "nonsense suppression": "≤ 0.026"}
{"variant": "A60G U63A", "nonsense suppression": 0.163}
{"variant": "C12U C64A", "nonsense suppression": "≤ 0.026"}
{"variant": "G19C C27G A30U U55C", "nonsense suppression": "≤ 0.026"}
{"variant": "C1G U55C", "nonsense suppression": 0.0398}
{"variant": "A54U C81A", "nonsense suppression": "≤ 0.026"}
{"variant": "A33G U63C", "nonsense suppression": 0.11}
{"variant": "G18C C27G G67A G69C", "nonsense suppression": 1.05}
{"variant": "C12U U63A", "nonsense suppression": 0.697}
{"variant": "A30U C81A", "nonsense suppression": 0.0383}
{"variant": "C75G G85U", "nonsense suppression": 1.12}
{"variant": "U4A U76A", "nonsense suppression": 0.0437}
{"variant": "U20C A31U", "nonsense suppression": 0.0722}
{"variant": "A9G U55C", "nonsense suppression": 0.245}
{"variant": "G10U A13C", "nonsense suppression": 0.0296}
{"variant": "U22G G28U A62U G73U", "nonsense suppression": "≤ 0.026"}
{"variant": "A23G G73A", "nonsense suppression": 0.0291}
{"variant": "U20C A87G", "nonsense suppression": 0.213}
{"variant": "G61A A62U G84U", "nonsense suppression": "≤ 0.026"}
{"variant": "A13G A31G", "nonsense suppression": 0.149}
{"variant": "G7C U57A", "nonsense suppression": "≤ 0.026"}
{"variant": "A33G C75G", "nonsense suppression": 0.216}
{"variant": "C1A C3A U8A G88A", "nonsense suppression": "≤ 0.026"}
{"variant": "C3U A24C", "nonsense suppression": 0.0575}
{"variant": "U17C A30G A31G", "nonsense suppression": 0.0827}
{"variant": "A9G U17C", "nonsense suppression": 0.113}
{"variant": "U20G", "nonsense suppression": 0.989}
{"variant": "C29U A60G", "nonsense suppression": 0.114}
{"variant": "A31C G59C", "nonsense suppression": "≤ 0.026"}
{"variant": "A14U U57G", "nonsense suppression": "≤ 0.026"}
{"variant": "U17C G28A", "nonsense suppression": 1.09}
{"variant": "C12G A33U", "nonsense suppression": "≤ 0.026"}
{"variant": "G7A A24U C75U G78C", "nonsense suppression": "≤ 0.026"}
{"variant": "U35C G73A", "nonsense suppression": "≤ 0.026"}
{"variant": "U16A C34G U63C C77G G86C", "nonsense suppression": "≤ 0.026"}
{"variant": "G86C", "nonsense suppression": "≤ 0.026"}
{"variant": "U57G G78A", "nonsense suppression": 0.0374}
{"variant": "C29A C72A U76A", "nonsense suppression": "≤ 0.026"}
{"variant": "U20A A54U U76C", "nonsense suppression": 0.24}
{"variant": "C29A A60G", "nonsense suppression": 0.0331}
{"variant": "G28C U57A", "nonsense suppression": 0.0447}
{"variant": "C29G G78A", "nonsense suppression": "≤ 0.026"}
{"variant": "U17G A54U G61C", "nonsense suppression": 0.162}
{"variant": "C1A G86C", "nonsense suppression": "≤ 0.026"}
{"variant": "A30G A33U", "nonsense suppression": "≤ 0.026"}
{"variant": "G10A U21G G67C C79A", "nonsense suppression": "≤ 0.026"}
{"variant": "A62U G78A", "nonsense suppression": 0.0537}
{"variant": "C1A C12G U58A", "nonsense suppression": "≤ 0.026"}
{"variant": "U4C G86A", "nonsense suppression": 1.09}
{"variant": "G25A G61A G84C", "nonsense suppression": "≤ 0.026"}
{"variant": "C1A A54G A62U", "nonsense suppression": "≤ 0.026"}
{"variant": "A24G G59C", "nonsense suppression": "≤ 0.026"}
{"variant": "U76A C82U", "nonsense suppression": "≤ 0.026"}
{"variant": "C77U C83A", "nonsense suppression": "≤ 0.026"}
{"variant": "A13C U16A", "nonsense suppression": 1.17}
{"variant": "U57C U58A A62C", "nonsense suppression": "≤ 0.026"}
{"variant": "U16G A24U", "nonsense suppression": 0.221}
{"variant": "G10A G32C G88C", "nonsense suppression": "≤ 0.026"}
{"variant": "U55C C75U", "nonsense suppression": 0.903}
{"variant": "U55C C75A", "nonsense suppression": 1.05}
{"variant": "A13C G78A", "nonsense suppression": 0.208}
{"variant": "C29A U55G", "nonsense suppression": "≤ 0.026"}
{"variant": "U21G G28A", "nonsense suppression": 1.14}
{"variant": "U21G G28C", "nonsense suppression": 0.211}
{"variant": "A9C C34G", "nonsense suppression": "≤ 0.026"}
{"variant": "U2C A60C", "nonsense suppression": 0.0359}
{"variant": "G28A C75G", "nonsense suppression": 1.02}
{"variant": "A13U A33G", "nonsense suppression": 0.194}
{"variant": "C5U U8A A9C G10C C12U G25U A31G", "nonsense suppression": "≤ 0.026"}
{"variant": "G18U G25A G78U", "nonsense suppression": "≤ 0.026"}
{"variant": "A13U C27U G85A", "nonsense suppression": 0.22}
{"variant": "U16A G61A", "nonsense suppression": 0.819}
{"variant": "C1G U20G A23U C27A U76A G88U", "nonsense suppression": "≤ 0.026"}
{"variant": "A13U A23U", "nonsense suppression": 0.0855}
{"variant": "U20G A54U", "nonsense suppression": 1.04}
{"variant": "G28C C34A C68G A89U", "nonsense suppression": "≤ 0.026"}
{"variant": "C11G U63A U70G", "nonsense suppression": "≤ 0.026"}
{"variant": "A54C A60G", "nonsense suppression": 0.0773}
{"variant": "U2A C29U", "nonsense suppression": 0.0437}
{"variant": "U20G U21A", "nonsense suppression": 1.18}
{"variant": "A13G U20A", "nonsense suppression": 0.0339}
{"variant": "U58A U70C G86C A89C", "nonsense suppression": "≤ 0.026"}
{"variant": "A9G A14C A54G", "nonsense suppression": "≤ 0.026"}
{"variant": "C5G U20G C75G G88U", "nonsense suppression": "≤ 0.026"}
{"variant": "U4A G10A U21G G28C", "nonsense suppression": "≤ 0.026"}
{"variant": "U2A G84A A89G", "nonsense suppression": "≤ 0.026"}
{"variant": "C5G G59A A62C", "nonsense suppression": "≤ 0.026"}
{"variant": "A24U C29A C79U", "nonsense suppression": "≤ 0.026"}
{"variant": "C5U U8C G65A", "nonsense suppression": "≤ 0.026"}
{"variant": "A13G C82A", "nonsense suppression": "≤ 0.026"}
{"variant": "A23U U55C A60C G69U G85C", "nonsense suppression": "≤ 0.026"}
{"variant": "C34U C81A G88C", "nonsense suppression": "≤ 0.026"}
{"variant": "G25U G28U C29G C72G C81A", "nonsense suppression": "≤ 0.026"}
{"variant": "C3U G10C U17G U22A G25C", "nonsense suppression": "≤ 0.026"}
{"variant": "A9C G69A", "nonsense suppression": "≤ 0.026"}
{"variant": "A9U G28A C75U", "nonsense suppression": 0.0978}
{"variant": "G67C U70G", "nonsense suppression": "≤ 0.026"}
{"variant": "A54C U71C", "nonsense suppression": 0.0406}
{"variant": "A13C U63A", "nonsense suppression": 1.17}
{"variant": "A9U C11G C68A", "nonsense suppression": "≤ 0.026"}
{"variant": "U57G U71A", "nonsense suppression": "≤ 0.026"}
{"variant": "C27A C83G G84C", "nonsense suppression": "≤ 0.026"}
{"variant": "C3A G28U G65C", "nonsense suppression": "≤ 0.026"}
{"variant": "G69U C72G", "nonsense suppression": "≤ 0.026"}
{"variant": "G67A C75G", "nonsense suppression": 0.194}
{"variant": "C12A G32C U57G", "nonsense suppression": "≤ 0.026"}
{"variant": "U4C C68U U76C", "nonsense suppression": 1.13}
{"variant": "U21G U22G G28A", "nonsense suppression": 0.206}
{"variant": "A30G C82U", "nonsense suppression": 0.0497}
{"variant": "C12G C56G G65A A74U", "nonsense suppression": "≤ 0.026"}
{"variant": "A31G A33G U55C G61A", "nonsense suppression": 0.727}
{"variant": "U17C G28C A54U", "nonsense suppression": 0.219}
{"variant": "U2C C5G", "nonsense suppression": "≤ 0.026"}
{"variant": "U21A G66U C80G", "nonsense suppression": 0.219}
{"variant": "U17A G78U", "nonsense suppression": 0.186}
{"variant": "G32C U63C", "nonsense suppression": "≤ 0.026"}
{"variant": "G10U U20G U57C", "nonsense suppression": "≤ 0.026"}
{"variant": "C3G U20C", "nonsense suppression": 0.0788}
{"variant": "C5U U17C", "nonsense suppression": 0.0495}
{"variant": "C11G C34A U63A G65C", "nonsense suppression": "≤ 0.026"}
{"variant": "G10A C29G A54G", "nonsense suppression": "≤ 0.026"}
{"variant": "C3G G7C U55A", "nonsense suppression": "≤ 0.026"}
{"variant": "C5U", "nonsense suppression": 0.096}
{"variant": "U20G G67A", "nonsense suppression": 0.0529}
{"variant": "A30U", "nonsense suppression": 0.575}
{"variant": "G25C A89U", "nonsense suppression": "≤ 0.026"}
{"variant": "C1A G67C C72A", "nonsense suppression": "≤ 0.026"}
{"variant": "G7A G18U", "nonsense suppression": "≤ 0.026"}
{"variant": "G61A U63C", "nonsense suppression": 0.728}
{"variant": "A23U C29G", "nonsense suppression": "≤ 0.026"}
{"variant": "A62C G85A", "nonsense suppression": "≤ 0.026"}
{"variant": "C11A G26C G66U", "nonsense suppression": "≤ 0.026"}
{"variant": "U8A A30G A33G", "nonsense suppression": "≤ 0.026"}
{"variant": "C81U G88U", "nonsense suppression": 0.0501}
{"variant": "A14U U16C U58A G61U C72U", "nonsense suppression": "≤ 0.026"}
{"variant": "A9G G10U", "nonsense suppression": 0.0476}
{"variant": "C5G C34U A74U C77A", "nonsense suppression": "≤ 0.026"}
{"variant": "U57C G73A", "nonsense suppression": 0.0414}
{"variant": "G28C U63A", "nonsense suppression": 0.225}
{"variant": "C12A U35A C81G", "nonsense suppression": "≤ 0.026"}
{"variant": "U58G G59A C80U G86U", "nonsense suppression": "≤ 0.026"}
{"variant": "C27A A87U", "nonsense suppression": "≤ 0.026"}
{"variant": "A14U C27A G78C A87C", "nonsense suppression": "≤ 0.026"}
{"variant": "C11G A23G C34A C81U", "nonsense suppression": "≤ 0.026"}
{"variant": "C27U U63C", "nonsense suppression": 0.0314}
{"variant": "A9G A30U U58A", "nonsense suppression": 0.23}
{"variant": "G28C C79A G85C", "nonsense suppression": 0.0328}
{"variant": "G32U C56G", "nonsense suppression": 0.207}
{"variant": "C12G U17C U21G", "nonsense suppression": "≤ 0.026"}
{"variant": "A9G C81U", "nonsense suppression": 0.028}
{"variant": "U20G C82U", "nonsense suppression": 0.838}
{"variant": "C12U U16C", "nonsense suppression": 0.853}
